The list is not random: actives were taken first. Their share in the collection is about 1.2%.
zfTRPN1 agonist = zebrafish TRPN1 (NompC) channel agonism; activation, % at 3 µM; HEK293 zebrafish TRPN1-YFP, Fluo-8 calcium fluorescence; 100% = response to 87 µM carbachol; 220,000 compounds, 0.18% hits;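 active = activation above its plate's cutoff, the mean activation of test wells on that plate plus 3 SD, cut at about 19% in these data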;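 note: 0% = DMSO alone and 100% = 87 µM carbachol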
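Material: zebrafish TRPN1-YFP in HEK293 cells; Doses: single test compound dose, 3 µM nominal, 0.3% DMSO; Timing: dye loading 1 h at 37 °C, then 30 min room temperature; Technique: intracellular calcium fluorescence with Fluo-8; Benchmarks: high carbachol 87 µM, low DMSO alone.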
TRPML3 agonist = agonists of human TRPML3 channel. Q8TDD5. HEK293 TRPML3-YFP, Fluo-8 calcium fluorescence; 100% = the carbachol control signal. activation, % at 3 µM. 220,000 compounds, 0.29% hits. AID 1448;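 active = activation above its plate's cutoff, the mean activation of the plate's test wells plus 3 SD, cut at about 12% in these data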;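 note: 0% = DMSO only wells and 100% = carbachol wells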
Target sequence (Q8TDD5 whole entry, looked up): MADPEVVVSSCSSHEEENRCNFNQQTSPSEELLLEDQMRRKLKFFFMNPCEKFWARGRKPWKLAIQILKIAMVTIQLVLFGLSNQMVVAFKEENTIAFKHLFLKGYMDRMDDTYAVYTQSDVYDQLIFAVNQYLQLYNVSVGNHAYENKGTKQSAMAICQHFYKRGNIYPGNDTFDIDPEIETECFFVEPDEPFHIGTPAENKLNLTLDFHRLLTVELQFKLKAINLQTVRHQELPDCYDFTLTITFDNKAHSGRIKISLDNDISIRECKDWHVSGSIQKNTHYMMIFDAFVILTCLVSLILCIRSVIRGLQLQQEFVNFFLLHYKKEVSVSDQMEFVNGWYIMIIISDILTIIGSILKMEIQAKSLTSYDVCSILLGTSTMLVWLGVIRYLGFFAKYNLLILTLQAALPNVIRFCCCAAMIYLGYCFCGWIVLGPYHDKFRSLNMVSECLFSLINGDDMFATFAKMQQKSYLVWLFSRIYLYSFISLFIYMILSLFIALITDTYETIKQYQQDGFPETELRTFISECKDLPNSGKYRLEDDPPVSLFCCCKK
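Material: TRPML3-YFP stable HEK293 cells | Dosing: One concentration, 3 µM nominal, 0.3% DMSO | Timing: 125 s total fluorescence read per well | Technique: Fluo-8 calcium dye fluorescence, ex 470-495, em 515-575 nm | Measure: Percent activation from peak-to-basal fluorescence ratio, scaled between DMSO and carbachol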
CRFBP-R2 agonist = CRF-BP/CRF-R2 complex agonism. HEK293 CRF-R2/CRF-BP, calcium dye fluorescence (FLIPR); percent of saturating CRF peptide response. activation, % at 13.2 µM. 350,000 compounds, 0.46% hits. AID 588473;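 active = activation of at least 50%, plus an integration ratio under a set limit after plate pattern correction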;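 note: plate controls were neutral control wells without compound for no effect and CRF at EC100 for full effect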
CRFBP-R2 block = CRF-BP/CRF-R2 complex antagonism; HEK293 CRF-R2/CRF-BP, CRF-induced calcium fluorescence; inhibition, % at 11.8 µM; 350,000 compounds, 0.59% hits;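 active = inhibition of the ligand-induced calcium signal above about 50% at the single tested concentration, limit read from the data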
Active calls of the source: *; x = no result given.

SMILES | zfTRPN1 agonist | TRPML3 agonist | CRFBP-R2 agonist | CRFBP-R2 block
CCCNC(=O)N1[C@H]2CC[C@@H]1C(C(=O)OC)=C(c1ccc3ccccc3c1)C2 | x | x | -1.1 | -3.9
CC(C)[C@H]1C(=O)O[C@H](C(C)C)C(=O)N(C)[C@@H](C(C)C)C(=O)O[C@H](C(C)C)C(=O)N(C)[C@@H](C(C)C)C(=O)O[C@H](C(C)C)C(=O)N1C | 36.2* | 19.7* | 39.4 | 31.2
CN1C(=O)C(=Cc2ccc(N3CCCCC3)o2)C(=O)N(C)C1=S | 5.2 | 3.7 | 132.9* | -100.2
CN1C2CCC1C(C(=O)O)C(OC(=O)c1ccccc1)C2 (centres undefined) | x | x | 0.2 | 1.2
CCn1c(O)c(C=Nc2ccc(N3CCOCC3)cc2)c(=O)n(CC)c1=S | 2.5 | 1.7 | 97.0* | -159.0
CCCCC1(CCCC)C(=O)NC(=Nc2cccc(C)c2)NC1=O | 12.1 | 3.7 | 88.6* | 54.9*
O=P(Oc1ccccc1)(N1CCOCC1)N1CCOCC1 | x | x | 1.2 | 5.2
CCC(CC)C(=O)NC1CCSC1=O (centres undefined) | 0.5 | -0.1 | 0.6 | 6.2
Cc1cc(C)cc(N2C(=O)/C(=C\c3ccc(N4CCN(C)CC4)o3)C(=O)NC2=S)c1 | 4.5 | 1.8 | 57.4* | -38.6
CCN1CCN(C(=O)COc2ccc(S(=O)(=O)N(C)Cc3ccccc3)cc2)CC1 | 0.6 | -0.7 | 1.0 | -18.0
C=C(C=O)CC1CC(O)[C@]2(C)OC3CC4OC5C[C@]6(C)O[C@]7(C)CCC8OC9C[C@]%10(C)OC%11C(C)=CC(=O)OC%11CC%10OC9C[C@@H](C)C8OC7CC6O[C@]5(C)CC5OC5C4OC3CC2O1 (some centres undefined) | 1.0 | 0.8 | 11.4 | -10.3
Cc1ncc([N+](=O)[O-])n1CCOC(N)=O | 1.1 | 0.6 | -0.1 | 67.3*
O=C(Cc1ccccc1)N1CCN(Cc2cccc(Br)c2)CC1 | -0.3 | -1.6 | -6.2 | -4.6
Cc1ccc(N2C(=O)NC(=O)C3(Cc4ccccc4N4CCCC43)C2=O)cc1 (centres undefined) | 0.1 | -0.7 | 1.6 | -0.5
C1=C(c2c[nH]c3ccccc23)CCN(Cc2ccccc2)C1 | -0.3 | 1.4 | 4.0 | -13.6
O=C1NC(=O)N(CCNc2ncc(C(F)(F)F)cc2Cl)C(=O)C1/C=N/OCc1c(F)cccc1Cl (centres undefined) | 1.1 | 1.3 | -3.2 | 61.5*
O=c1[nH]c(=S)n(-c2ccc(Cl)cc2)c(O)c1C=Nc1ccc(N2CCOCC2)cc1 | 4.3 | 2.2 | 52.9* | -87.0
Cc1ccc(NP(=O)(Oc2ccccc2F)Oc2ccccc2F)cc1C | -1.1 | 1.2 | -0.7 | -87.9
CCn1c(O)c(C=Nc2ccc(N3CCOCC3)c(Br)c2)c(=O)n(CC)c1=S | 0.6 | 0.8 | 99.5* | -125.9
Cc1cc(/C=C2\C(=O)NC(=O)N(c3cccc(Br)c3)C2=O)c(C)n1C | 0.2 | 0.4 | 96.9* | -158.8
CC(C)N1C(=O)/C(=C/C=C/c2ccco2)C(=O)N(Cc2ccco2)C1=O | 3.8 | 0.9 | 4.8 | -18.1
CCN(CC)c1ccc(/C=C/[N+](=O)[O-])cc1 | 46.7* | 36.2* | 250.6* | -281.8
CCN(CC)C(=O)c1ccc(NC(=O)c2cn(-c3ccccc3)nc2-c2ccc(OC)cc2)cc1 | x | x | 1.0 | -1.3
Cc1ccc(/C=C2\C(=O)NC(=S)N(c3ccc(F)cc3)C2=O)o1 | x | x | 4.3 | -1.9
CCN(CC)c1ccc(/C=C2\C(=O)NC(=S)N(C)C2=O)o1 | 13.7 | 2.6 | 57.9* | -23.5
SMILES | zfTRPN1 agonist | TRPML3 agonist | CRFBP-R2 agonist | CRFBP-R2 block
CN(c1ccccc1)P(=O)(N1CC1)N1CC1 | x | x | 2.0 | 54.3*
O=[N+]([O-])c1ccc(-[n+]2c(-c3ccccc3)cc(-c3ccccc3)cc2-c2ccccc2)cc1 | x | x | 69.3* | -18.6
Oc1c(Cl)c(Cl)c(Cl)c(Cl)c1Cl | x | x | 10.7 | 53.5*
NC(=O)c1cc([N+](=O)[O-])cc([N+](=O)[O-])c1 | x | x | 0.1 | 16.4
COc1ccc(-c2nc3ccccc3c(=O)n2-c2cccnc2)cc1 | 2.1 | 0.6 | -0.5 | -20.6
Cc1cc(C=C(C#N)C#N)ccc1N1CCCC1 | -1.9 | 0.8 | 76.0* | -140.1
CCOC(=O)CC1c2ccccc2-n2nncc2CN1CC1CCCCC1 (centres undefined) | x | x | -3.0 | 4.0
OC1(c2ccc(F)cc2)CCNC1 (centres undefined) | 3.8 | 0.7 | 1.2 | 1.2
Nc1c2c(nc3ccccc13)CCN(Cc1ccccc1)C2 | x | x | 68.8* | -50.5
CCN(CC)c1ccc(C=C2C(=O)N(C)C(=S)N(C)C2=O)o1 | 4.5 | 4.1 | 88.1* | -92.3
COc1ccc(CN(CCc2c[nH]c3ccccc23)Cc2ccc(OC)cc2)cc1 | x | x | 0.9 | 63.2*
Cc1cc(/C=C2/C(=O)NC(=O)N(c3ccc(Br)cc3)C2=O)c(C)n1C | -0.4 | 0.8 | 0.3 | -23.0
O=C(CCCN1CCC2(CC1)C(=O)NCN2c1ccccc1)c1ccc(F)cc1 | 53.4* | 49.7* | 137.0* | 10.0
O=c1[nH]c(=O)n(-c2ccccc2)c(O)c1N=Nc1ccc(Br)cc1 | 0.0 | -0.3 | -2.7 | -7.6
Cc1cccc(N2C(=O)NC(=O)/C(=C/c3ccc(N4CCOCC4)cc3)C2=O)c1 | 0.2 | 1.1 | 7.1 | -15.4
Cc1cc(C(=O)Nc2ccccc2)nn1C(C)(C)C | -1.0 | 0.1 | 0.2 | 1.4
CCN1C(=O)C(=C/C=C/c2ccco2)C(=O)N(CC)C1=S | 5.7 | 5.6 | 50.0* | -90.5
O=C(c1ccc(F)cc1)C(Cc1ccccc1)N1CCCCC1 (centres undefined) | -1.7 | 0.2 | 1.2 | -12.3
CNC1(c2ccc(F)cc2)CCCCC1 | x | x | 47.4 | 87.6*
CCN(CC)c1ccc(/C=C2\C(=O)NC(=S)N(c3ccc(OC)cc3OC)C2=O)o1 | x | x | 29.0 | -11.8
Cc1cc(C(=O)Nc2ccc3c(c2)OCCO3)nn1C(C)(C)C | 0.9 | -1.3 | -1.1 | 81.8*
Cc1cccc(N2C(=O)NC(=O)/C(=C\c3ccc(N4CCOCC4)cc3)C2=O)c1 | 0.9 | 0.4 | 3.2 | 72.2*
CCN1/C(=C\C=C\C2=[N+](CC)c3ccccc3C2(C)C)C(C)(C)c2ccccc21 | 316.8* | 158.5* | 260.2* | -275.6
CN(C)c1ccc(C(=O)N/N=C/C23CC[C@@H](O)CC2(O)CC[C@@H]2[C@@H]3CCC3(C)C(C4=CC(=O)OC4)CCC23O)cc1 (some centres undefined) | 0.7 | 0.8 | 2.2 | 54.4*
CC(C)(C)c1cc([N+](=O)[O-])cc(C(C)(C)C)c1O | 16.8 | 11.3 | 68.0* | 63.2*
Clc1cnc(Oc2ccc(Oc3ncc(Cl)cc3Cl)cc2)c(Cl)c1 | 0.5 | 1.0 | 0.5 | 72.0*
CCC(C)C1N=C(c2ccccc2)c2cc(Cl)ccc2N(CC(=O)NCc2ccco2)C1=O (centres undefined) | -0.4 | -0.2 | 3.9 | 55.1*
O=C1NC(=O)C(=Cc2ccc(N3CCOCC3)o2)C(=O)N1 | 1.5 | 3.2 | 17.4 | -15.6
COC(=O)C1=C(c2cc3ccccc3o2)C[C@@H]2CC[C@H]1N2C(=O)N1CCCCC1 | x | x | 1.1 | 1.7

Compound activity (PubChem)
